Assays:
[1] = test system: Human respirovirus 3; assay: Antiviral activity against Parainfluenza virus 3 infected in human HeLa cells assessed as inhibition of virus-induced cytopathicity; assay type: functional, organism-based; settings: Human respirovirus 3, HeLa
[2] = test system: Human betaherpesvirus 5; assay: Antiviral activity against Human cytomegalovirus AD169 infected in HEL cells assessed as inhibition of virus-induced cytopathicity; assay type: functional, organism-based; settings: Human betaherpesvirus 5, AD169, HEL
[3] = test system: Human betaherpesvirus 5; assay: Antiviral activity against Human cytomegalovirus Davis infected in HEL cells assessed as inhibition of virus-induced cytopathicity; assay type: functional, organism-based; settings: Human betaherpesvirus 5, Davis
[4] = test system: Coxsackievirus B4; assay: Antiviral activity against Coxsackie virus B4 infected in African green monkey Vero cells assessed as inhibition of virus-induced cytopathicity; assay type: functional, organism-based; settings: Enterovirus B
[5] = test system: Human alphaherpesvirus 3; assay: Antiviral activity against thymidine kinase deficient Varicella-Zoster virus infected in HEL cells assessed as reduction in virus plaque formation; assay type: functional, organism-based; settings: Human alphaherpesvirus 3, HEL
[6] = test system: Human alphaherpesvirus 1; assay: Antiviral activity against acyclovir-resistant thymidine kinase deficient Herpes simplex virus 1 KOS infected in HEL cells assessed as inhibition of virus-induced cytopathicity; assay type: functional, organism-based; settings: Human alphaherpesvirus 1, KOS
[7] = test system: Mammalian orthoreovirus 1; assay: Antiviral activity against Reovirus-1 infected in human HeLa cells assessed as inhibition of virus-induced cytopathicity; assay type: functional, organism-based; settings: Mammalian orthoreovirus 1, HeLa
[8] = test system: Human alphaherpesvirus 3; assay: Antiviral activity against thymidine kinase expressing Varicella-Zoster virus infected in HEL cells assessed as reduction in virus plaque formation; assay type: functional, organism-based; settings: Human alphaherpesvirus 3, HEL
[9] = test system: Human alphaherpesvirus 2; assay: Antiviral activity against Herpes simplex virus 2 G infected in HEL cells assessed as inhibition of virus-induced cytopathicity; assay type: functional, organism-based; settings: Human alphaherpesvirus 2, strain G
[10] = Cytotoxicity against African green monkey Vero cells assessed as alteration of cell morphology by microscopic analysis; assay type: cell-based; settings: chlorocebus sabaeus
Outline: (§1)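 The value is the minimal cytotoxic concentration (MCC), the lowest concentration that causes a microscopically visible change in cell morphology. It was read in the same HEL or Vero cell cultures used for the antiviral tests.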

[11] = test system: Influenza B virus; assay: Antiviral activity against Influenza B virus infected in MDCK cells assessed as inhibition of virus-induced visual cytopathicity; assay type: functional, organism-based
[12] = test system: Influenza A virus H3N2; assay: Antiviral activity against Influenza A virus H3N2 infected in MDCK cells assessed as inhibition of virus-induced visual cytopathicity; assay type: functional, organism-based
[13] = test system: Respiratory syncytial virus; assay: Antiviral activity against Respiratory syncytial virus infected in human HeLa cells assessed as inhibition of virus-induced cytopathicity; assay type: functional, organism-based
[14] = Cytotoxicity against MDCK cells assessed as alteration of cell morphology by microscopic analysis; assay type: cell-based, Canis lupus familiaris; settings: dog
[15] = Cytotoxicity against HEL cells assessed as alteration of cell morphology by microscopic analysis; assay type: cell-based; settings: human; outline: as §1
[16] = test system: Vesicular stomatitis virus; assay: Antiviral activity against Vesicular stomatitis virus infected in human HeLa cells assessed as inhibition of virus-induced cytopathicity; assay type: functional, organism-based
[17] = Half life in rat serum by 31P NMR analysis; assay type: ADME, cell-free
[18] = test system: Punta Toro virus; assay: Antiviral activity against Punta Toro virus infected in African green monkey Vero cells assessed as inhibition of virus-induced cytopathicity; assay type: functional, organism-based
[19] = test system: Influenza A virus H3N2; assay: Antiviral activity against Influenza A virus H3N2 infected in MDCK cells assessed as inhibition of virus-induced cytopathicity by MTS assay; assay type: functional, organism-based
[20] = test system: Vaccinia virus; assay: Antiviral activity against Vaccinia virus infected in HEL cells assessed as inhibition of virus-induced cytopathicity; assay type: functional, organism-based; settings: Orthopoxvirus vaccinia
[21] = Half life in human serum by 31P NMR analysis; assay type: ADME, cell-free
[22] = test system: Influenza A virus; assay: Antiviral activity against Influenza A virus H1N1 infected in MDCK cells assessed as inhibition of virus-induced cytopathicity by MTS assay; assay type: functional, organism-based
[23] = test system: Yellow fever virus; assay: Antiviral activity against Yellow fever virus infected in African green monkey Vero cells assessed as inhibition of virus-induced cytopathicity; assay type: functional, organism-based
[24] = test system: Sindbis virus; assay: Antiviral activity against Sindbis Virus infected in African green monkey Vero cells assessed as inhibition of virus-induced cytopathicity; assay type: functional, organism-based
[25] = test system: Influenza B virus; assay: Antiviral activity against Influenza B virus infected in MDCK cells assessed as inhibition of virus-induced cytopathicity by MTS assay; assay type: functional, organism-based
[26] = test system: Human alphaherpesvirus 1; assay: Antiviral activity against Herpes simplex virus 1 KOS infected in HEL cells assessed as inhibition of virus-induced cytopathicity; assay type: functional, organism-based; settings: Human alphaherpesvirus 1, KOS
[27] = test system: Human coronavirus 229E; assay: Antiviral activity against Human coronavirus 229E infected in HEL cells assessed as inhibition of virus-induced cytopathicity; assay type: functional, organism-based
[28] = test system: Human adenovirus 2; assay: Antiviral activity against Adenovirus 2 infected in HEL cells assessed as inhibition of virus-induced cytopathicity; assay type: functional, organism-based; settings: Human mastadenovirus C
[29] = test system: Influenza A virus; assay: Antiviral activity against Influenza A virus H1N1 infected in MDCK cells assessed as inhibition of virus-induced visual cytopathicity; assay type: functional, organism-based
[30] = Cytotoxicity against human HeLa cells assessed as alteration of cell morphology by microscopic analysis; assay type: cell-based

C/C(=C\CP(=O)(N[C@@H](C)C(=O)OC(C)C)Oc1cccc2c1CCCC2)Cn1cc(C)c(=O)[nH]c1=O (stereo not given in full)
EC50 [1]: > 100 µM
EC50 [2]: > 100 µM
EC50 [3]: > 20 µM
EC50 [4]: > 100 µM
EC50 [5]: 53.5 µM
EC50 [6]: > 100 µM
EC50 [7]: > 100 µM
EC50 [8]: 58.5 µM
EC50 [9]: > 100 µM
MCC [10]: ≥ 20 µM
EC50 [11]: > 100 µM
EC50 [12]: > 100 µM
EC50 [13]: > 100 µM
MCC [14]: > 100 µM
MCC [15]: > 100 µM
EC50 [16]: > 100 µM
t1/2 [17]: > 12 h
EC50 [18]: > 100 µM
EC50 [19]: > 100 µM
EC50 [20]: > 100 µM
t1/2 [21]: > 12 h
EC50 [22]: > 100 µM
EC50 [23]: > 100 µM
EC50 [24]: > 100 µM
EC50 [25]: > 100 µM
EC50 [26]: > 100 µM
EC50 [27]: > 100 µM
EC50 [28]: > 100 µM
EC50 [29]: > 100 µM
MCC [30]: ≥ 20 µM
